Values belong to the molecule of their own block, whether it stands above or below them. The source made the active and inactive calls. The rule behind the calls is not given here.
How the values were obtained:
[1] = Inhibition of bovine alpha chymotrypsin; design: species or system Bos taurus
[2] = Inhibition of chymotrypsin-like activity of human erythrocyte 20S proteasome
In short: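 Isolated 20S proteasome purified from human erythrocytes was tested in a fluorimetric kinetic assay of chymotrypsin-like activity. Potency is reported as IC50.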

[3] = Inhibition of chymotrypsin-like activity of human 20S proteasome in Molt4 cells; assay type: cell-based; conditions: molt-4
In short: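 Intact human leukemia Molt-4 cells were given the cell-permeable fluorogenic chymotrypsin-like substrate MeOSuc-FLF-AFC, so the read-out also reflects inhibitor cell permeability. Potency is reported as EC50.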

A2780 = test: Cytotoxicity against human A2780 cells; assay type: functional, cell-based
In short: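 Antiproliferative activity was measured in A2780 ovarian carcinoma cells with a standard colorimetric assay of cell proliferation and viability. Results are expressed as IC50.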

[4] = Metabolic stability in human liver microsomes; assay type: ADME, Microsome
[5] = target: Disintegrin and metalloproteinase domain-containing protein 17 (Homo sapiens) (UniProt P78536); test: Inhibition of human TACE at 10 uM
Chymase (Homo sapiens) = Chymase (Homo sapiens) (UniProt P23946); test: Inhibition of human chymase at 10 uM
Sus scrofa [6] = species: Sus scrofa; test: Inhibition of pig pancreatic elastase 1 at 10 uM
[7] = Metabolic stability in dog liver microsomes; assay type: ADME, Canis lupus familiaris, Microsome
[8] = Inhibition of human chymotrypsin
In short: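 Cross-reactivity was tested against human pancreas α-chymotrypsin using a fluorogenic specific substrate. Results are expressed as IC50.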

[9] = Clearance in CD1 mouse at 0.8 mg/kg, iv; assay type: ADME, organism-based; design: dose 0.8 mg/kg, route intravenous; conditions: in vivo
In short: (§1)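 Female Sprague–Dawley rats and CD-1 mice each received a single iv or oral (po) dose. Terminal half-life and systemic clearance were estimated from plasma exposure over time, alongside AUC0→∞, Vss and absolute oral bioavailability.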

Caspase-8 (Homo sapiens) = Caspase-8 (Homo sapiens) (UniProt Q14790); test: Inhibition of human caspase 8 at 10 uM
[10] = Protein binding in mouse plasma; assay type: ADME, cell-free; conditions: read-out: PPB (converted)
Caspase-7 (Homo sapiens) = Caspase-7 (Homo sapiens) (UniProt P55210); test: Inhibition of human caspase 7 at 10 uM
[11] = target: Prothrombin (Homo sapiens) (UniProt P00734); test: Inhibition of human thrombin at 10 uM
Caspase-1 (Homo sapiens) = Caspase-1 (Homo sapiens) (UniProt P29466); test: Inhibition of human caspase 1 at 10 uM
Caspase-3 (Homo sapiens) = Caspase-3 (Homo sapiens) (UniProt P42574); test: Inhibition of human caspase 3 at 10 uM
[12] = Metabolic stability in rat liver microsomes; assay type: ADME, Microsome
[13] = target: Interstitial collagenase (Homo sapiens) (UniProt P03956); test: Inhibition of human MMP1 at 10 uM
Mus musculus = test: Inhibition of 20S proteasome beta5beta1 subunit binding in human RPMI 8226 cells xenografted mouse; assay type: functional, organism-based
[14] = Volume of distribution at steady state in CD1 mouse at 0.8 mg/kg, iv; assay type: ADME, organism-based; design: dose 0.8 mg/kg, route intravenous; conditions: in vivo, read-out: Vdss
In short: (§2)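 Single-dose pharmacokinetics after iv or oral administration in female Sprague–Dawley rats and in CD-1 mice; plasma exposure (AUC0–∞) used to derive steady-state volume of distribution, clearance, terminal half-life and absolute oral bioavailability.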

Trypsin (Homo sapiens) = Trypsin (Homo sapiens) (UniProt P07477+P07478+P35030); test: Inhibition of human trypsin at 10 uM; assay type: protein assay
[15] = target: Procathepsin L (Homo sapiens) (UniProt P07711); test: Inhibition of human cathepsin L at 10 uM
[16] = Half life in CD1 mouse at 0.8 mg/kg, iv; assay type: ADME, organism-based; design: dose 0.8 mg/kg, route intravenous; conditions: in vivo; in short: as §1
[17] = Protein binding in dog plasma; assay type: ADME, cell-free, Canis lupus familiaris; conditions: read-out: PPB (converted)
[18] = target: Cathepsin E (Homo sapiens) (UniProt P14091); test: Inhibition of human cathepsin E at 10 uM
Caspase-9 (Homo sapiens) = Caspase-9 (Homo sapiens) (UniProt P55211); test: Inhibition of human caspase 9 at 10 uM
[19] = target: Cathepsin D (Homo sapiens) (UniProt P07339); test: Inhibition of human cathepsin D at 10 uM
[20] = target: Neutrophil elastase (Homo sapiens) (UniProt P08246); test: Inhibition of human neutrophil elastase 2 at 10 uM
[21] = Protein binding in rat plasma; assay type: ADME, cell-free; conditions: read-out: PPB (converted)
[22] = target: Cathepsin G (Homo sapiens) (UniProt P08311); test: Inhibition of human cathepsin G at 10 uM
Caspase-2 (Homo sapiens) = Caspase-2 (Homo sapiens) (UniProt P42575); test: Inhibition of human caspase 2 at 10 uM
[23] = target: Plasminogen (Homo sapiens) (UniProt P00747); test: Inhibition of human plasmin at 10 uM
[24] = target: Endothelin-converting enzyme 1 (Homo sapiens) (UniProt P42892); test: Inhibition of human ECE1 at 10 uM
[25] = target: Coagulation factor X (Homo sapiens) (UniProt P00742); test: Inhibition of human factor 10a at 10 uM
[26] = target: Neutrophil collagenase (Homo sapiens) (UniProt P22894); test: Inhibition of human MMP8 at 10 uM
[27] = Oral bioavailability in CD1 mouse at 4 mg/kg; assay type: ADME, organism-based; conditions: in vivo; in short: as §2
[28] = target: Cathepsin S (Homo sapiens) (UniProt P25774); test: Inhibition of human cathepsin S at 10 uM
Sus scrofa [29] = species: Sus scrofa; test: Inhibition of pig pepsin at 10 uM
Homo sapiens [30] = species: Homo sapiens; test: Inhibition of human tryptase at 10 uM
[31] = target: Dipeptidyl peptidase 1 (Bos taurus) (UniProt Q3ZCJ8); test: Inhibition of bovine cathepsin C at 10 uM
[32] = target: Matrilysin (Homo sapiens) (UniProt P09237); test: Inhibition of human MMP7 at 10 uM
[33] = target: Tissue-type plasminogen activator (Homo sapiens) (UniProt P00750); test: Inhibition of human TPA at 10 uM
[34] = Metabolic stability in mouse liver microsomes; assay type: ADME, Microsome
Renin (Homo sapiens) = Renin (Homo sapiens) (UniProt P00797); test: Inhibition of human renin at 10 uM
[35] = target: Stromelysin-1 (Homo sapiens) (UniProt P08254); test: Inhibition of human MMP3 at 10 uM
[36] = AUC (0 to infinity) in CD1 mouse at 0.8 mg/kg, iv; assay type: ADME, organism-based; design: time infinity, dose 0.8 mg/kg, route intravenous; conditions: plasma
In short: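 CD-1 mice received a single dose by the iv or oral route. AUC from 0 to infinity was reported with terminal half-life, Vss, clearance and absolute oral bioavailability.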

Homo sapiens [37] = species: Homo sapiens; test: Inhibition of human chymotrypsin at 10 uM
[38] = target: Dipeptidyl peptidase 4 (Homo sapiens) (UniProt P27487); test: Inhibition of human DPP4 at 10 uM
[39] = target: Neprilysin (Homo sapiens) (UniProt P08473); test: Inhibition of human NEP at 10 uM
[40] = Inhibition of bacterial prolyl oligopeptidase at 10 uM
[41] = Half life in CD1 mouse at 4 mg/kg, po; assay type: ADME, organism-based; design: dose 4 mg/kg, route oral; conditions: in vivo; in short: as §1
[42] = target: Pro-cathepsin H (Homo sapiens) (UniProt P09668); test: Inhibition of human cathepsin H at 10 uM
[43] = target: Protease (Human immunodeficiency virus 1) (UniProt Q9YQ12); test: Inhibition of HIV1 protease at 10 uM
Cathepsin G = Cathepsin G (Homo sapiens, UniProt P08311); test: Inhibition of human cathepsin G
[44] = target: Coagulation factor VII (Homo sapiens) (UniProt P08709); test: Inhibition of human factor 7a at 10 uM
[45] = target: 72 kDa type IV collagenase (Homo sapiens) (UniProt P08253); test: Inhibition of human MMP2 at 10 uM
Chymase = Chymase (Homo sapiens, UniProt P23946); test: Inhibition of human chymase
[46] = target: Calpain-1 catalytic subunit (Homo sapiens) (UniProt P07384); test: Inhibition of human calpain 1 at 10 uM
[47] = target: Plasma kallikrein (Homo sapiens) (UniProt P03952); test: Inhibition of human plasma kallikrein at 10 uM
[48] = target: Macrophage metalloelastase (Homo sapiens) (UniProt P39900); test: Inhibition of human MMP12 at 10 uM
[49] = AUC (0 to infinity) in CD1 mouse at 4 mg/kg, po; assay type: ADME, organism-based; design: time infinity, dose 4 mg/kg, route oral; conditions: plasma
[50] = target: Cathepsin Z (Homo sapiens) (UniProt Q9UBR2); test: Inhibition of human cathepsin Z at 10 uM

Plasminogen (Homo sapiens), sequence (P00747 97-580 limits assumed): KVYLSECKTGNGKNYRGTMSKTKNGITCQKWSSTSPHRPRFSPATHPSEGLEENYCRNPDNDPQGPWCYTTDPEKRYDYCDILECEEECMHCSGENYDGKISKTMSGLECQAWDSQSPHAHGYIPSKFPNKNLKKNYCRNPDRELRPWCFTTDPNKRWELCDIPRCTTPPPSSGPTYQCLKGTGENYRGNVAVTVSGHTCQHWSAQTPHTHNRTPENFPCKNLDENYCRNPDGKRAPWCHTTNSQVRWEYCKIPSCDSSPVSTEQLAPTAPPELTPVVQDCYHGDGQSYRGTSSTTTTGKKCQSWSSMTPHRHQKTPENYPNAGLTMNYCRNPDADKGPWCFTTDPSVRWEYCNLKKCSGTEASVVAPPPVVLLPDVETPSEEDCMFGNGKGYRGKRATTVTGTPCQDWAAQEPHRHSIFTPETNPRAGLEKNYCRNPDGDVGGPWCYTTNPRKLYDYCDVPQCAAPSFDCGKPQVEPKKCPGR
Plasminogen (Homo sapiens), sequence (P00747 581-810 limits assumed): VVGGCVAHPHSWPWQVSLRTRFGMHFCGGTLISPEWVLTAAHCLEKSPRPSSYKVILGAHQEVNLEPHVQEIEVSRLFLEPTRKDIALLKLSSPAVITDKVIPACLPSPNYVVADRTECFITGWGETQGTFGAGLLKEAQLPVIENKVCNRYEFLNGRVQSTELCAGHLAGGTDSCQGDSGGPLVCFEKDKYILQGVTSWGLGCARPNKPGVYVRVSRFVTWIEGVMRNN
Dipeptidyl peptidase 4 (Homo sapiens), sequence (P27487 whole entry, looked up): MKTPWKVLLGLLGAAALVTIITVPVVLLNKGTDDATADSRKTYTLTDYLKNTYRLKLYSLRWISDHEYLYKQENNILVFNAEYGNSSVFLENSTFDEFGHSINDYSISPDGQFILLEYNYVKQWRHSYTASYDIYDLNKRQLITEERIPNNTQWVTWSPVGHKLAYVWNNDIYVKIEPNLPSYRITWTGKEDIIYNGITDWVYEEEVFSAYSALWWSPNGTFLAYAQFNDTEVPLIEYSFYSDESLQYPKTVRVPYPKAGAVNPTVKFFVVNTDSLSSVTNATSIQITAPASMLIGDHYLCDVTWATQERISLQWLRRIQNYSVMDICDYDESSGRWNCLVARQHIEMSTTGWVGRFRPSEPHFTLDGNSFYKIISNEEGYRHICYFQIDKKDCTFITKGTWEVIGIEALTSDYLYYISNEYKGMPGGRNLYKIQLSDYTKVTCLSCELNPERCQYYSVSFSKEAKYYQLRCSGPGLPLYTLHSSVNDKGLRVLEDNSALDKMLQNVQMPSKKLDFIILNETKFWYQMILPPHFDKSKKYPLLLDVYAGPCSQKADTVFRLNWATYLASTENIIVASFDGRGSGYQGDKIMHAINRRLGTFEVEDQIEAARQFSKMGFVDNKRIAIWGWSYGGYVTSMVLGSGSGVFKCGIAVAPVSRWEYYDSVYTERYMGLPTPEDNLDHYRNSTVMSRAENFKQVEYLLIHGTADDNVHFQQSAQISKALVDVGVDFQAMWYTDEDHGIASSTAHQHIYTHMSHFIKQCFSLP
Renin (Homo sapiens), sequence (P00797 whole entry): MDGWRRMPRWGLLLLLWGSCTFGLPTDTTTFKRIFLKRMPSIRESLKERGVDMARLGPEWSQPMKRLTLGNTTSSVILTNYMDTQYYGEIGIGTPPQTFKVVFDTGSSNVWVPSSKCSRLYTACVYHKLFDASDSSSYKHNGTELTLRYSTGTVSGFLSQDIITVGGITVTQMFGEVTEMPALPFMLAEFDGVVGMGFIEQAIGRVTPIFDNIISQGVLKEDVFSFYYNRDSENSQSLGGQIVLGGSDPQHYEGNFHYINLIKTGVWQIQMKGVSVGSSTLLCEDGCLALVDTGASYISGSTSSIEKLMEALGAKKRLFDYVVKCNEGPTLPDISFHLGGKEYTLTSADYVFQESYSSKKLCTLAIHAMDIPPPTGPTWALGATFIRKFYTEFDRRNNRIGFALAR
Endothelin-converting enzyme 1 (Homo sapiens), sequence (P42892 whole entry): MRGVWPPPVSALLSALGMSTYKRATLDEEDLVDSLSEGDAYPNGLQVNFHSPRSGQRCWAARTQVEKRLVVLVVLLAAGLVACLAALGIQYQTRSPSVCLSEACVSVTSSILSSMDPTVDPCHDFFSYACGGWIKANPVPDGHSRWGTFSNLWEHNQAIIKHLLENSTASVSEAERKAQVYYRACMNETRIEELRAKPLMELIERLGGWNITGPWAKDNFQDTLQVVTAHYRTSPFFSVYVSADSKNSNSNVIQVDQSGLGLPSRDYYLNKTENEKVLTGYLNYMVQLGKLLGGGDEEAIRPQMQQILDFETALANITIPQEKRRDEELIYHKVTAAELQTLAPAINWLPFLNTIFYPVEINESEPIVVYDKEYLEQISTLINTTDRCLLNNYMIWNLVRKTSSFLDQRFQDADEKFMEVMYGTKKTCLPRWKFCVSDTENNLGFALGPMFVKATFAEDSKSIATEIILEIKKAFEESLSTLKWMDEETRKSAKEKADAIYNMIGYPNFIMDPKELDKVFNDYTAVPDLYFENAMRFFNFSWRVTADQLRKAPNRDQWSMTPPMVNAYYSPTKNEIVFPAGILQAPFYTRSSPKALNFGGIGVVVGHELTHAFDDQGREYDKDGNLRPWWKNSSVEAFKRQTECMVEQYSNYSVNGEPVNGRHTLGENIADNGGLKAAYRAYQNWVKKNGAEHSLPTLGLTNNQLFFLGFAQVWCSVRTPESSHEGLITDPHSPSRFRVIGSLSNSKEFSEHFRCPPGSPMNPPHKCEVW
Caspase-7 (Homo sapiens), sequence (P55210 24-198 limits assumed): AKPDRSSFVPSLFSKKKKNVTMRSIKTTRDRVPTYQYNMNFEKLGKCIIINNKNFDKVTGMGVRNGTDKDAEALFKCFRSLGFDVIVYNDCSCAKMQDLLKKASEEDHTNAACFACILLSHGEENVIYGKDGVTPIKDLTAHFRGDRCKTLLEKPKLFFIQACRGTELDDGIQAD
Caspase-7 (Homo sapiens), sequence (P55210 207-303 limits assumed): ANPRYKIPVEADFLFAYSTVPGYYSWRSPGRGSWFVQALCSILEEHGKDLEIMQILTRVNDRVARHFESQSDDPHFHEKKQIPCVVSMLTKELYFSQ
Cathepsin S (Homo sapiens), sequence (P25774 115-331 limits assumed): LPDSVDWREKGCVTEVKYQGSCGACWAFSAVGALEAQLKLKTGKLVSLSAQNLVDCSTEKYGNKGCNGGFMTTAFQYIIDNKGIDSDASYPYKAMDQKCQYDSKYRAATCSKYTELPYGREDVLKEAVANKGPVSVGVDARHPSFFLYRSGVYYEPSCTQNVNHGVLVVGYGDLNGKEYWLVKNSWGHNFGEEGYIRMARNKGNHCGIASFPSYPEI
Calpain-1 catalytic subunit (Homo sapiens), sequence (P07384 whole entry): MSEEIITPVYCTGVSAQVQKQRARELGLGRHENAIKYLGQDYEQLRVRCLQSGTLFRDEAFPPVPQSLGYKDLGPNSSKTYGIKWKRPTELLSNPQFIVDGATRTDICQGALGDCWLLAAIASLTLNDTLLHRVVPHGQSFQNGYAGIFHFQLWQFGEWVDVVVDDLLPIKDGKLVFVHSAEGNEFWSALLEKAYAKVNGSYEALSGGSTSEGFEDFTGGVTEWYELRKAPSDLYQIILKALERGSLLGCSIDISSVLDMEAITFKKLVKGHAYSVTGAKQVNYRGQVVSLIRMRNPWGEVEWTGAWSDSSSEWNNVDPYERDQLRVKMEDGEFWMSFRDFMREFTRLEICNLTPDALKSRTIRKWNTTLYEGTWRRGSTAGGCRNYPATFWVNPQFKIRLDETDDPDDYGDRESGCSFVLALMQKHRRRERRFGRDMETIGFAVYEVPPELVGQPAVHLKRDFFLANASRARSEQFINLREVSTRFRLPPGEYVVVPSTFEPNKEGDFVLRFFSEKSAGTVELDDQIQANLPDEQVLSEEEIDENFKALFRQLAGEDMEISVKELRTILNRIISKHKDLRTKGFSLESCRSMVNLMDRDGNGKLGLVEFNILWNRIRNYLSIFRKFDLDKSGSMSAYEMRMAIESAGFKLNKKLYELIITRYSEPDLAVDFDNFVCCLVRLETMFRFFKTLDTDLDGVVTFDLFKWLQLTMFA
Tissue-type plasminogen activator (Homo sapiens), sequence (P00750 36-562 limits assumed): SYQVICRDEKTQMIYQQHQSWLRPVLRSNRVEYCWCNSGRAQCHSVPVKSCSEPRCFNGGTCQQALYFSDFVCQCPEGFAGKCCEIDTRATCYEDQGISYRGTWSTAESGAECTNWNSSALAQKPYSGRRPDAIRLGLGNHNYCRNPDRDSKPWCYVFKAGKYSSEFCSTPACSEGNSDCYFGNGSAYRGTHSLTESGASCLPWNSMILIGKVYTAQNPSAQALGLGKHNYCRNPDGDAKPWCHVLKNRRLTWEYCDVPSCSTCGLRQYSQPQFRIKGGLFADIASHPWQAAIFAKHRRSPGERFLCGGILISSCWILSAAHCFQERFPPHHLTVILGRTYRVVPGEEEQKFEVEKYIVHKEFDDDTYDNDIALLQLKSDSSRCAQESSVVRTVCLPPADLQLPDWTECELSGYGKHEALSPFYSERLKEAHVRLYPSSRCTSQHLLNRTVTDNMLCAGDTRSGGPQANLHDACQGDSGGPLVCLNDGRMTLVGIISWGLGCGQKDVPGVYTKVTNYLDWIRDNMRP
Dipeptidyl peptidase 1 (Bos taurus), sequence (Q3ZCJ8 25-134 limits assumed): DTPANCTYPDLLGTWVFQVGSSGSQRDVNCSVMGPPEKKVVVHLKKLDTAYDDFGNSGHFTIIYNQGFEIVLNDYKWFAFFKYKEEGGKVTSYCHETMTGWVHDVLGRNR
Dipeptidyl peptidase 1 (Bos taurus), sequence (Q3ZCJ8 231-394 limits assumed): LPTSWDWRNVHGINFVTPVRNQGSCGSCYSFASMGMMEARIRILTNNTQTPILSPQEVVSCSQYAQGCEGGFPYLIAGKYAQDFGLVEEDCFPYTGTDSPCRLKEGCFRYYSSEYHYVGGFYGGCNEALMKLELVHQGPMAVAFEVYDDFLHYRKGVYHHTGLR
Dipeptidyl peptidase 1 (Bos taurus), sequence (Q3ZCJ8 395-463 limits assumed): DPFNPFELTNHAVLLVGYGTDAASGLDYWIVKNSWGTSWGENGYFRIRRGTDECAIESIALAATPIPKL
Protease (Human immunodeficiency virus 1), sequence (Q9YQ12 as listed by the source): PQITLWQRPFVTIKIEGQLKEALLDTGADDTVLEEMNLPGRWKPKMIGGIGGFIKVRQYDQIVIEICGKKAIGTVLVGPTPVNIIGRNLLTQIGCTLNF

SMILES: CC(C)C[C@H](NC(=O)[C@@H](NC(=O)c1cnc(-c2ccccc2)cn1)[C@@H](C)O)B(O)O
IC50 [1]: 270 nM
IC50 [2]: 1.8 nM
EC50 [3]: 21 nM
IC50 (A2780): 8.2 nM

SMILES: CC(C)C[C@H](NC(=O)[C@H](Cc1ccccc1)NC(=O)c1cnccn1)B(O)O [BORTEZOMIB]
half-life [4]: 37 min
inhibition [5]: 2%
inhibition (Chymase (Homo sapiens)): 95%
IC50 [1]: 500 nM
inhibition (Sus scrofa [6]): -1%
half-life [7]: > 40 min
IC50 [8]: 1220 nM
clearance [9]: 14.3 mL/min/kg
inhibition (Caspase-8 (Homo sapiens)): -4%
fraction unbound [10]: 0.049
inhibition (Caspase-7 (Homo sapiens)): 1%
inhibition [11]: 2%
inhibition (Caspase-1 (Homo sapiens)): 0%
IC50 [2]: 3.8 nM
inhibition (Caspase-3 (Homo sapiens)): 2%
half-life [12]: 16 min
inhibition [13]: 6%
Activity (Mus musculus): inactive
Vd [14]: 102 L/kg
inhibition (Trypsin (Homo sapiens)): -1%
EC50 [3]: 21 nM
inhibition [15]: 50%
half-life [16]: 98 h
fraction unbound [17]: 0.058
inhibition [18]: -3%
inhibition (Caspase-9 (Homo sapiens)): 0%
inhibition [19]: -1%
inhibition [20]: 27%
fraction unbound [21]: 0.069
inhibition [22]: 96%
inhibition (Caspase-2 (Homo sapiens)): 1%
inhibition [23]: 22%
inhibition [24]: 26%
inhibition [25]: 4%
inhibition [26]: 3%
bioavailability [27]: 11%
inhibition [28]: 48%
inhibition (Sus scrofa [29]): 8%
inhibition (Homo sapiens [30]): 0%
inhibition [31]: 5%
inhibition [32]: -6%
inhibition [33]: 1%
half-life [34]: 21 min
inhibition (Renin (Homo sapiens)): -1%
inhibition [35]: -1%
AUC(0-inf) [36]: 927 ng·h/mL
inhibition (Homo sapiens [37]): 86%
inhibition [38]: 1%
inhibition [39]: 9%
inhibition [40]: 9%
half-life [41]: 70 h
inhibition [42]: 8%
inhibition [43]: -2%
IC50 (Cathepsin G): 520 nM
inhibition [44]: 4%
inhibition [45]: -1%
IC50 (Chymase): 1190 nM
inhibition [46]: 0%
inhibition [47]: 6%
IC50 (A2780): 1.7 nM
inhibition [48]: -7%
AUC(0-inf) [49]: 499 ng·h/mL
inhibition [50]: 27%

SMILES: CC(C)C[C@H](NC(=O)[C@@H](NC(=O)c1cccc(-c2ccccc2)c1)[C@@H](C)O)B(O)O
IC50 [1]: 900 nM
IC50 [2]: 0.8 nM
EC50 [3]: 16.9 nM
IC50 (A2780): 4.8 nM

SMILES: CC(C)C[C@H](NC(=O)[C@@H](NC(=O)c1csc(-c2ccccc2)n1)[C@@H](C)O)B(O)O
IC50 [1]: 590 nM
IC50 [2]: 4.6 nM
EC50 [3]: 16 nM
IC50 (A2780): 28 nM

SMILES: CC(C)C[C@H](NC(=O)[C@@H](NC(=O)c1ncccc1-c1ccccc1)[C@@H](C)O)B(O)O
IC50 [1]: 460 nM
IC50 [2]: 8.8 nM
EC50 [3]: 13000 nM

Further lines, with some results ahead:

IC50 [1]: 290 nM
IC50 [2]: 2 nM
EC50 [3]: 18.6 nM
SMILES: CC(C)C[C@H](NC(=O)[C@@H](NC(=O)c1cc(-c2ccccc2)ccn1)[C@@H](C)O)B(O)O
IC50 (A2780): 5.1 nM

IC50 [1]: 500 nM
IC50 [2]: 1.6 nM
EC50 [3]: 27 nM
SMILES: CC(C)C[C@H](NC(=O)[C@@H](NC(=O)c1ccc2ccccc2c1)[C@@H](C)O)B(O)O
IC50 (A2780): 5.3 nM

IC50 [1]: 280 nM
IC50 [2]: 2.3 nM
EC50 [3]: 27 nM
SMILES: CC(C)C[C@H](NC(=O)[C@@H](NC(=O)c1cncc(-c2ccccc2)n1)[C@@H](C)O)B(O)O
IC50 (A2780): 9.8 nM

IC50 [2]: 42 nM
EC50 [3]: 1350 nM
SMILES: CC(C)C[C@H](NC(=O)[C@@H](NC(=O)c1cnccn1)[C@@H](C)O)B(O)O

IC50 [1]: 600 nM
IC50 [2]: 0.9 nM
EC50 [3]: 21 nM
SMILES: CC(C)C[C@H](NC(=O)[C@@H](NC(=O)c1ccc(-c2ccccc2)cc1)[C@@H](C)O)B(O)O
IC50 (A2780): 4.9 nM

IC50 [1]: 1300 nM
IC50 [2]: 6.8 nM
EC50 [3]: 32 nM
SMILES: CC(C)C[C@H](NC(=O)[C@@H](NC(=O)c1ccc2ccccc2n1)[C@@H](C)O)B(O)O
IC50 (A2780): 20.9 nM
